{"source": "paper PMC10413464", "about": "(ACS Omega, 2023)", "key": {"[1]": {"tested_on": "Ecoil-tagged FcγRIIIa (V158)", "experiment": "SPR capture of Ecoil-tagged FcγRIIIa on Kcoil surfaces", "format": "binding", "settings": "for FcγRIIIa capture rate: Ecoil-tagged FcγRIIIa 0.25 μg/mL, 10 μL/min, from 25 s test injection", "in_short": "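FcγRIIIa V158 was Ecoil-tagged, expressed transiently in CHO-3E7 and purified by metal affinity. Biacore T100 SPR used CM5 chips in HBS-EP at 25 °C. Kcoil surfaces were amine-coupled Cys-free, thiol-coupled Cys- or amine-coupled dimeric Cys-Kcoil. A short 25 s injection gave the capture rate, assumed constant, to set the injection time for a 20 RU capture. The test was repeated before each batch.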"}, "[2]": {"tested_on": "Ecoil-EGF", "experiment": "SPR capture of Ecoil-EGF on Kcoil surfaces", "format": "binding", "settings": "10 μL/min", "in_short": "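Biacore T100 SPR on CM5 dextran chips, HBS-EP running buffer, 25 °C, 10 Hz collection. A test injection gave the Ecoil-EGF capture rate (RU/s), used to capture about 10 RU. Ecoil-EGF was at 0.05 µg/mL on thiol-coupled Kcoil and 0.1 µg/mL on amine-coupled monomeric or dimeric Kcoil. Surfaces were regenerated with two 15 s pulses of 6 M guanidium-HCl.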"}, "[3]": {"tested_on": "Ecoil peptide", "experiment": "SPR Ecoil peptide interaction with grafted Kcoil peptide", "format": "binding", "settings": "comparison of the three grafting strategies"}, "[4]": {"experiment": "Ecoil-EGF/hEGF capture on glass slides by ELISA", "format": "binding", "settings": "5 nM hEGF stock, mean ± SD, n = 3"}, "[5]": {"tested_on": "EGFR phosphorylation", "settings": "read-out: EC50 for EGFR phosphorylation in solution; cited from earlier work"}, "[6]": {"biological_target": "cysteine-free azidohomoalanine-terminated Kcoil, AhaGG-(KVSALKE)5", "experiment": "SPR"}, "[7]": {"biological_target": "dimeric Kcoil–Kcoil peptide (oxidized Cys-Kcoil, linked by a disulfide bond)", "experiment": "SPR"}}}
{"molecule": "CGG-(KVSALKE)5 [Cys-Kcoil]", "values": [{"measurement": "FcγRIIIa capture rate", "setting": "[1]", "value": 0.57, "unit": "RU/s"}, {"measurement": "Ecoil-EGF capture rate", "setting": "[2]; Ecoil-EGF 0.05 μg/mL", "value": 1.32, "unit": "RU/s"}, {"measurement": "bioavailability (in words)", "setting": "[3]", "value": "highest percentage of bioavailability"}]}
{"molecule": "hEGF: Recombinant human EGF (hEGF, #236-EG)", "values": [{"measurement": "density on amine surface after 2 h (non-specific adsorption)", "setting": "[4]; amine surface", "value": "0.50 ± 0.01", "unit": "pmol/cm^2"}, {"measurement": "density on thiol surface after 2 h (non-specific adsorption)", "setting": "[4]; thiol surface", "value": "0.50 ± 0.01", "unit": "pmol/cm^2"}, {"measurement": "EC50", "setting": "[5]", "value": 4, "unit": "nM"}]}
{"molecule": "AhaGG-(KVSALKE)5 [Cys-free Kcoil]", "values": [{"measurement": "FcγRIIIa capture rate", "setting": "[1]", "value": 0.06, "unit": "RU/s"}, {"measurement": "Ecoil-tagged FcγRIIIa capture (in words)", "setting": "[1]; SPR, 20 RU target", "value": "furthest from the 20 RU target"}, {"measurement": "Ecoil-EGF capture rate", "setting": "[2]; Ecoil-EGF 0.1 μg/mL", "value": 0.32, "unit": "RU/s"}]}
{"molecule": "Ac-EVSALEKEVSALEKEVSALEKEVSALEKEVSALEK-NH2", "note": "[Ecoil peptide [(EVSALEK)5]]", "values": [{"measurement": "koff", "setting": "[6]", "value": 0.000308, "unit": "s⁻¹"}, {"measurement": "koff", "setting": "[7]", "value": 0.000468, "unit": "s⁻¹"}]}
